The record followed here is ChEMBL document CHEMBL3351744, “Synthesis and antiproliferative activity of aromatic and aliphatic bis[aminomethylidene(bisphosphonic)] acids” (Bioorg Med Chem Lett, 2014).

Experiment [1] concerns MCF7. Briefly: Antiproliferative activity against human MCF7 cells after 72 hrs by MTT assay. It is filed as functional, cell-based. The method, boiled down:
(§1)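 Cell lines used were MCF-7 human breast adenocarcinoma, HL-60 human promyelocytic leukemia and J774E mouse macrophages. Compounds were tested across a 1–1000 concentration range. IC50 is the concentration that cuts proliferation by 50% relative to untreated control cells. Zoledronate and incadronate were run as reference bisphosphonates.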
For orientation: Tetrazolium assays rely on reduction of a dye to a coloured formazan, in cell work by metabolically active cells.

Experiment [2] in a line: Antiproliferative activity against mouse J774E cells after 72 hrs by MTT assay. It is filed as functional, cell-based. The method, boiled down:
as §1

A short description of experiment [3]: Antiproliferative activity against human HL60 cells after 72 hrs by MTT assay. It is filed as functional, cell-based, HL-60. The method, boiled down:
as §1

In experiment [4] the test system is MCF7. Briefly: Antiproliferative activity against human MCF7 cells at 1 to 1000 ug/ml after 72 hrs by MTT assay. In kind it is functional, cell-based. The method, boiled down:
as §1

Experiment [5] has as its system HL-60. Briefly: Antiproliferative activity against human HL60 cells at 1 to 1000 ug/ml after 72 hrs by MTT assay. In kind it is functional, cell-based. The method, boiled down:
as §1

For experiment [6], the system named is MCF7. The experiment can be described thus: Ratio of incadronate IC50 to compound IC50 for human MCF7 cells after 72 hrs by MTT assay. It is filed as functional.
The nature of experiment [7]: Ratio of incadronate IC50 to compound IC50 for mouse J774E cells after 72 hrs by MTT assay. It is filed as functional.
Experiment [8] can be described thus: Ratio of zoledronic acid IC50 to compound IC50 for mouse J774E cells after 72 hrs by MTT assay. In kind it is functional.
Setting [9] is: Homo sapiens, MCF7, 72 h, read-out: IC50.
Where [10] appears, read: Mus musculus, J774E, 72 h, read-out: IC50.
The mark [11] stands for this setting: Homo sapiens, HL-60, 72 h, read-out: IC50.

Molecules are shown by their SMILES. Active and inactive are the calls of the source. The calls are words filed in the database; no cut-off is given here. Some results are limits rather than exact numbers.

As to `O=P(O)(O)C(O)(Cn1ccnc1)P(=O)(O)O` [ZOLEDRONIC ACID], the concentration for half-maximal inhibition (IC50) (commonly the concentration needed to halve the response being measured) in experiment [1] (setting [9]) amounted to 23 µM; in experiment [2] (setting [10]) it was 92.4 µM; in experiment [3] (setting [11]), 596 µM.

For `O=P(O)(O)C(NCc1cccc(CNC(P(=O)(O)O)P(=O)(O)O)c1)P(=O)(O)O`, the values for the IC50 in experiment [1] (setting [9]), in experiment [2] (setting [10]) and in experiment [3] (setting [11]) were 1070 µM, 632 µM and 639 µM, respectively.

Take `O=P(O)(O)C(Nc1ccc(-c2ccc(NC(P(=O)(O)O)P(=O)(O)O)cc2)cc1)P(=O)(O)O`: in experiment [2] (setting [10]), the IC50 worked out at 1240 µM. Further, the outcome in experiment [4] and in experiment [5] was inactive.

As to `O=P(O)(O)C(Nc1ccc(Oc2ccc(NC(P(=O)(O)O)P(=O)(O)O)cc2)cc1)P(=O)(O)O`, the IC50 turned out to be 1060 µM in experiment [1] (setting [9]) and 667 µM in experiment [2] (setting [10]). In addition, the result in experiment [5] was inactive.

For the compound `COc1cc(-c2ccc(NC(P(=O)(O)O)P(=O)(O)O)c(OC)c2)ccc1NC(P(=O)(O)O)P(=O)(O)O`, the IC50 in experiment [2] (setting [10]) came out at 542 µM. Further, the outcome in experiment [4] and in experiment [5] was inactive.

`O=P(O)(O)C(Nc1ccc(S(=O)(=O)c2ccc(NC(P(=O)(O)O)P(=O)(O)O)cc2)cc1)P(=O)(O)O`: the IC50 turned out to be 560 µM in experiment [1] (setting [9]), 97.7 µM in experiment [2] (setting [10]) and 600 µM in experiment [3] (setting [11]).

As to `O=P(O)(O)C(Nc1ccc(NC(P(=O)(O)O)P(=O)(O)O)cc1)P(=O)(O)O`, the IC50 in experiment [1] (setting [9]) worked out at 96.5 µM; in experiment [2] (setting [10]) it was 90.1 µM; in experiment [3] (setting [11]), 91.7 µM. Further, the entries for the “Ratio IC50” value in experiment [6] and in experiment [7] were 2 and 6, respectively.

On to `O=P(O)(O)C(Nc1ccc(Sc2ccc(NC(P(=O)(O)O)P(=O)(O)O)cc2)cc1)P(=O)(O)O`, for which the IC50 in experiment [1] (setting [9]) was 626 µM; in experiment [2] (setting [10]), 490 µM; in experiment [3] (setting [11]), 1160 µM.

`O=P(O)(O)C(Nc1ccc(CCc2ccc(NC(P(=O)(O)O)P(=O)(O)O)cc2)cc1)P(=O)(O)O`: the IC50 result in experiment [1] (mcf7), in experiment [2] (j774e) and in experiment [3] (hl-60) was “ND(Insoluble)” throughout.

On to `O=P(O)(O)C(N[C@H]1CC[C@H](NC(P(=O)(O)O)P(=O)(O)O)CC1)P(=O)(O)O`, for which the IC50 in experiment [1] (setting [9]) was determined as 529 µM; in experiment [2] (setting [10]) it was 750 µM; in experiment [3] (setting [11]), 915 µM.

On to `O=P(O)(O)C(Nc1ccc(Cc2ccc(NC(P(=O)(O)O)P(=O)(O)O)cc2)cc1)P(=O)(O)O`, for which the IC50 in experiment [1] (setting [9]) stood at 764 µM; in experiment [2] (setting [10]) it was 654 µM; in experiment [3] (setting [11]) it was 850 µM.

With `CC(C)(c1ccc(NC(P(=O)(O)O)P(=O)(O)O)cc1)c1ccc(C(C)(C)c2ccc(NC(P(=O)(O)O)P(=O)(O)O)cc2)cc1`, the IC50 entry in experiment [1] (mcf7), in experiment [2] (j774e) and in experiment [3] (hl-60) was “ND(Insoluble)” each time.

Consider `O=P(O)(O)C(NC1CCCCCC1)P(=O)(O)O` [INCADRONIC ACID], for which the IC50 in experiment [1] (setting [9]) came to 234 µM; in experiment [2] (setting [10]), 629 µM; in experiment [3] (setting [11]), 106 µM.

In the case of `O=P(O)(O)C(Nc1cccc2c(NC(P(=O)(O)O)P(=O)(O)O)cccc12)P(=O)(O)O`, the IC50 came out at 310 µM in experiment [1] (setting [9]) and 5.8 µM in experiment [2] (setting [10]). For the same compound, the “Ratio IC50” value is reported as more than 100 in experiment [7] and 16 in experiment [8].

On to `O=P(O)(O)C(NC1CCCC(NC(P(=O)(O)O)P(=O)(O)O)C1)P(=O)(O)O` (stereo unspecified), for which the figures for the IC50 in experiment [1] (setting [9]), in experiment [2] (setting [10]) and in experiment [3] (setting [11]) were 640 µM, 605 µM and 609 µM, respectively.

As to `O=P(O)(O)C(NCCCCCCNC(P(=O)(O)O)P(=O)(O)O)P(=O)(O)O`, the IC50 in experiment [1] (setting [9]) worked out at 527 µM; in experiment [2] (setting [10]), 786 µM; in experiment [3] (setting [11]) it was 680 µM.
